≈ marks a conversion by molar mass, not a printed value.
What was measured:
[1] = tested on: Micrococcus luteus; test: Antibacterial activity against Micrococcus luteus IFO 12708; type: functional
[2] = tested on: K562; test: Cytotoxicity against human K562 cells assessed as viable cells after 72 hrs by MTS/PMS assay; type: functional, cell-based; details: K562, 72 h
[3] = tested on: Staphylococcus aureus; test: Antibacterial activity against Staphylococcus aureus […]; type: functional
[4] = tested on: Escherichia coli; test: Antibacterial activity against Escherichia coli ATCC 25922; type: functional
[5] = tested on: Salmonella enterica; test: Antibacterial activity against Salmonella Typhimurium ATCC 14028; type: functional, Salmonella enterica subsp. enterica serovar Typhimurium
[6] = tested on: Proteus vulgaris; test: Antibacterial activity against Proteus vulgaris ATCC 3851; type: functional
[7] = tested on: Bacillus subtilis; test: Antibacterial activity against Bacillus subtilis ATCC 6633; type: functional
[8] = molecular target: T1, Sortase A (Staphylococcus aureus, UniProt Q9S446); test: Inhibition of Staphylococcus aureus sortase A after 1 hr in the presence of fluorescent peptide Dabcul-QALPETGEE-Edans by fluorimetry
T1 sequence (Q9S446 whole entry): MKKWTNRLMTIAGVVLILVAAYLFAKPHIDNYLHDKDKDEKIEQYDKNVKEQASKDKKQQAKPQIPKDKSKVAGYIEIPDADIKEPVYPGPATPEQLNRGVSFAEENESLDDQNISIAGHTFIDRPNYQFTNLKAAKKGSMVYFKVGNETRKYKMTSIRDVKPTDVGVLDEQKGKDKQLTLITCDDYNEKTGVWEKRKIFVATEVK
Outline: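 p-Hydroxymercuribenzoic acid (p-HMB) run alongside as the positive control.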

[9] = molecular target: T2, Sortase A (Staphylococcus aureus) (UniProt Q9S446); test: Selectivity ratio, inhibition of recombinant sortase A from Staphylococcus aureus of drug over the para-(hydroxymercury)benzoic acid sodium salt
T2 sequence (whole entry): T1 sequence (Q9S446 whole entry)

Structure (SMILES) | MIC [1] | IC50 [2] | MIC [3] | MIC [4] | MIC [5] | MIC [6] | MIC [7] | IC50 [8] | Selectivity ratio [9]
O=C1C2=C3C4=[N+](CCc5c[nH]c1c54)C1C[C@@]34C[C@@H](N2)SC4=CC1=O | 6.25 µg/mL | 6.1 µM | 100 µg/mL | > 100 µg/mL | > 100 µg/mL | > 100 µg/mL | 25 µg/mL | – | –
O=C1C=C[C@]2(C=C1Br)CCNC1=C2C2=NCCc3c[nH]c(c32)C1=O | 50 µg/mL (≈ 130 µM) | 1.3 µM | 100 µg/mL (≈ 260 µM) | > 100 µg/mL | 50 µg/mL (≈ 130 µM) | 25 µg/mL (≈ 65.1 µM) | 50 µg/mL (≈ 130 µM) | 186 µM | –
O=C1C2=C3C4=[N+](CCc5c[nH]c1c54)C1[C@H](O)CC(=O)[C@@]3(C[C@@H](O)N2)[C@H]1O | 50 µg/mL | 2.2 µM | > 100 µg/mL | > 100 µg/mL | > 100 µg/mL | > 100 µg/mL | > 100 µg/mL | 6.5 µM | 10
O=C1C2=C3C4=[N+](CCc5c[nH]c1c54)C1[C@H](O)C=C4S[C@@H](C[C@@]43[C@H]1O)N2 | 25 µg/mL | 2.5 µM | > 100 µg/mL | > 100 µg/mL | > 100 µg/mL | 50 µg/mL | 100 µg/mL | 192 µM | –
O=C1C2=C3C4=[N+](CCc5c[nH]c1c54)C1C[C@@]34C[C@@H](N2)SC4=C[C@H]1O | 25 µg/mL | 2.1 µM | > 100 µg/mL | > 100 µg/mL | > 100 µg/mL | 50 µg/mL | 25 µg/mL | 75.7 µM | –
CO[C@H]1C2C(=O)C=C3S[C@H]4C[C@]31C1=C(N4)C(=O)c3[nH]cc4c3C1=[N+]2CC4 | 12.5 µg/mL | 2.5 µM | 50 µg/mL | > 100 µg/mL | 100 µg/mL | 100 µg/mL | 50 µg/mL | 146 µM | –
O=C1C2=C3C4=[N+](CCc5c[nH]c1c54)C1C(=O)C=C4S[C@@H](C[C@@]43[C@H]1O)N2 | 12.5 µg/mL | 4.5 µM | 50 µg/mL | > 100 µg/mL | 100 µg/mL | 100 µg/mL | 25 µg/mL | 130 µM | –
O=C1C=C[C@@]23C[C@@H](NC4=C2C2=NCCc5c[nH]c(c52)C4=O)SC3=C1 [1-DEBROMODISCORHABDIN B] | 25 µg/mL (≈ 74.5 µM) | 25 µM | 25 µg/mL (≈ 74.5 µM) | > 100 µg/mL | 50 µg/mL (≈ 149 µM) | 50 µg/mL (≈ 149 µM) | 12.5 µg/mL (≈ 37.3 µM) | 160 µM | –
O=C1C=C2S[C@H]3C[C@]2(C=C1Br)C1=C(N3)C(=O)c2[nH]cc3c2C1=NCC3 [(+)-DISCORHABDIN B] | 25 µg/mL (≈ 60.3 µM) | 7.2 µM | 50 µg/mL (≈ 121 µM) | > 100 µg/mL | 100 µg/mL (≈ 241 µM) | 3.12 µg/mL (≈ 7.54 µM) | 12.5 µg/mL (≈ 30.2 µM) | 132 µM | –
CC1(C)S[C@@H]2[C@H](NC(=O)[C@H](N)c3ccccc3)C(=O)N2[C@H]1C(=O)O [AMPICILLIN] | 1.56 µg/mL (≈ 4.46 µM) | – | 1.56 µg/mL (≈ 4.46 µM) | 12.5 µg/mL (≈ 35.8 µM) | 3.12 µg/mL (≈ 8.93 µM) | 3.12 µg/mL (≈ 8.93 µM) | 1.56 µg/mL (≈ 4.46 µM) | – | –
O=C1C=CC2(C=C1)CCNC1=C2C2=NCCc3c[nH]c(c32)C1=O [DIDEBROMODISCORHABDIN C] | > 100 µg/mL | 21 µM | > 100 µg/mL | > 100 µg/mL | > 100 µg/mL | > 100 µg/mL | > 100 µg/mL | 127 µM | –
O=C1C2=C(C3=NCCc4c[nH]c1c43)C1(C=C(Br)C(O)C(Br)=C1)CCN2 (centres undefined) [DIHYDRODISCORHABDIN C] | 100 µg/mL (≈ 215 µM) | 20.2 µM | > 100 µg/mL | > 100 µg/mL | > 100 µg/mL | > 100 µg/mL | 100 µg/mL (≈ 215 µM) | > 300 µM | –
O=C1C(Br)=CC2(C=C1Br)CCNC1=C2C2=NCCc3c[nH]c(c32)C1=O [DISCORHABDIN C] | 12.5 µg/mL (≈ 27 µM) | 25.2 µM | > 100 µg/mL | > 100 µg/mL | > 100 µg/mL | 50 µg/mL (≈ 108 µM) | 25 µg/mL (≈ 54 µM) | 165 µM | –
COc1cccc2c1C(=O)c1c(O)c3c(c(O)c1C2=O)C[C@@](O)(C(=O)CO)C[C@@H]3O[C@H]1C[C@H](N)[C@H](O)[C@H](C)O1 [DOXORUBICIN] | – | 8.5 µM | – | – | – | – | – | – | –
O=C1C(NCCc2ccc(O)cc2)=CC2=NCCc3c[nH]c1c32 [MAKALUVAMINE D] | 50 µg/mL (≈ 163 µM) | 24.6 µM | > 100 µg/mL | > 100 µg/mL | 100 µg/mL (≈ 325 µM) | > 100 µg/mL | 25 µg/mL (≈ 81.3 µM) | 148 µM | –
O=C1C(NC2Cc3cc(Br)c(O)cc3S2)=CC2=NCCc3c[nH]c1c32 (centres undefined) [MAKALUVAMINE F] | 3.12 µg/mL (≈ 7.51 µM) | 8.9 µM | 50 µg/mL (≈ 120 µM) | > 100 µg/mL | 100 µg/mL (≈ 240 µM) | 25 µg/mL (≈ 60.1 µM) | 12.5 µg/mL (≈ 30 µM) | 175 µM | –
